According to paper PMC12238435 (EJNMMI Radiopharmacy and Chemistry, 2025):
Like-named read-outs stand apart in the source and are kept apart here.

Key:
[1] = tested on: monocarboxylate transporter 1 (MCT1); conditions: AZD3965 1.1 mg/kg; same mouse model; ref Dillemuth et al. [2025]; cited from earlier work
[2] = ref Dillemuth et al. [2025]; cited from earlier work
[3] = tested on: intracranial BT12 glioblastoma xenografts; assay: PET imaging of mice with intracranial BT12 glioblastoma xenografts; format: in vivo, mouse; conditions: for SUV in healthy brain: i.v.
Summary of the method: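 Mice were imaged 21 days after intracranial BT12 inoculation, under 1–2% isoflurane on a heating pad. Non-contrast HRCT came first, then the tracer (4.70 ± 0.44 MBq, 0.10 ± 0.06 µg) i.v. via tail-vein cannula and 60-min dynamic list-mode PET. For blocking, the MCT1 inhibitor (1.1 mg/kg) was given i.v. 15 min before tracer. SUV was corrected for injected dose, body weight and tail/cannula residue; TBR was also derived. Data are mean ± SD, unpaired t-test.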

[4] = Ex vivo biodistribution in mice with glioblastoma; parameters: species or system mouse; conditions: no blocking, 60 min postinjection, gamma counting, mean, n=7 ([18F]FNA-N-CooP), n=4 ([18F]FNA)
[5] = In vivo stability analysis; parameters: species or system mouse; conditions: mice with BT12 glioblastoma, i.v.
Summary of the method: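 After 60-min dynamic PET following tail-vein i.v. injection of the 18F-labelled peptide tracer, heparinized blood was centrifuged (2,100 × g, 5 min). Plasma was deproteinized with an equal volume of acetonitrile (14,000 × g, 3 min, RT), and fractions were gamma-counted. Protein-free plasma and acetonitrile-extracted brain homogenate were run on radio-HPLC (C18, 0.1% TFA water/acetonitrile, 12–80% B gradient). Peaks were assigned by reference retention times and co-injection.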

[6] = PET, glioblastoma mice, no blocking, mean ± SD, n = 4
[7] = PET, no blocking, single mouse (one of two)

## Cc1[nH]nc(C(F)(F)F)c1Cc1sc2c(c1C(=O)N1C[C@](C)(O)CO1)c(=O)n(C)c(=O)n2C(C)C [AZD3965]
[1]
  reduction of glioblastoma uptake of [^18F]FNA: 76%

## O=C(O)c1ccc([18F])nc1 [[^18F]FNA, 6-[^18F]fluoronicotinic acid, reference compound]
[2]
  in vivo stability: stable in vivo
[3]; [6]
  tumor-to-brain ratio (TBR): 1.51 ± 0.08
  SUV in healthy brain: 0.59 ± 0.05

## FB-CGLSGLGVA-NH2 [[^18F]FB-N-CooP]
[3]; [7]
  TBR: 1.28
  tumor SUV: 0.16

## FNA-CGLSGLGVA-NH2 [[^18F]FNA-N-CooP]
[4]
  %ID/g Kidney: 8.88 ± 6.16 %ID/g
  %ID/g Urine: 772.29 ± 373.58 %ID/g
[5]
  in vivo stability: not stable in vivo
[3]; AZD3965 1.1 mg/kg i.v. 15 min before tracer, single mouse (one of two)
  SUV in tumor, blocking with AZD3965: 0.17
[3]; [6]
  SUV in healthy brain: 0.11 ± 0.02
